Assay results taken from PMC12376879 (RSC Advances, 2025).

Target: human serum albumin (HSA) (Homo sapiens, UniProt P02768)
Experiment: Isothermal titration calorimetry with HSA
Type: binding
Summary of the method: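 HSA (60 μM) in the sample cell, titrated with test compound from the syringe. All solutions were in 5% DMSO in 20 mM phosphate buffer, pH 7.4, with the same solution in the reference cell. Concentrations were set by A280. The run was 19 injections (0.4 μl, then 18 × 2 μl) at 150 s intervals, stirring at 750 rpm. Ligand-into-buffer dilution heats were subtracted. Ka, n, ΔH and ΔS were fitted; ΔG was calculated from them.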

human serum albumin (HSA), sequence (P02768 25-609): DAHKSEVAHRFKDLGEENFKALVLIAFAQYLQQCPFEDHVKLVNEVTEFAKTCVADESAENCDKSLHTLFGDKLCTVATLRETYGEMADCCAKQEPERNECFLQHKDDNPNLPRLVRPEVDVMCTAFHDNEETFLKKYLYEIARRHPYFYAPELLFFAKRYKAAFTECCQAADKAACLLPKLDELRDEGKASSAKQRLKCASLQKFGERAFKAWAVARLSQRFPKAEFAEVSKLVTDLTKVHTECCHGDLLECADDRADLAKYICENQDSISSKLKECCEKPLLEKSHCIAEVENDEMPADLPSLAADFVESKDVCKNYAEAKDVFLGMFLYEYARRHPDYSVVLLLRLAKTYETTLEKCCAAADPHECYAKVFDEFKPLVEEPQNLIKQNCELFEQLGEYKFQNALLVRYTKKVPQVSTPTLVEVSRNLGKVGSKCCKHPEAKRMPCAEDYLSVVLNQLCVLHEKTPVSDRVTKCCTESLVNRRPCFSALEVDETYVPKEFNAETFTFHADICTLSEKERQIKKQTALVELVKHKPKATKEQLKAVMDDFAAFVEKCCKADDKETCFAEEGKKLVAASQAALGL

Compound: Cc1ccnc2c1NC(=O)c1cccnc1N2C1CC1 [nevirapine]
- Enthalpy (ΔHm), ITC (298 K, HSA): -2.53 kcal/mol
- Gibbs free energy (ΔGm), ITC (298 K, HSA): -6.84 kcal/mol
- Stoichiometry (n), ITC (298 K, HSA): 0.9
- Entropy (ΔS) of binding to HSA (calculated from ITC results): +60.4 J K^−1 mol^−1
